# Measurements: ChEMBL document CHEMBL3822419, “Rational Design of Potent and Selective Inhibitors of an Epoxide Hydrolase Virulence Factor from Pseudomonas aeruginosa” (J Med Chem, 2016)
# pEC50, pIC50: −log10 of the molar value.
# Key:
# [1] = Inhibition of Pseudomonas aeruginosa recombinant His-tagged CFTR inhibitory factor expressed in expressed in Top10 Escherichia coli cells assessed as formation of 6-methoxy-2-naphthaldehyde preincubated for 5 mins followed by addition of CMNGC as substrate measured for 10 mins in presence of BSA by fluorescent-based assay
# Epoxide hydrolase 1 = target: T1, Epoxide hydrolase 1 (Homo sapiens, UniProt P07099); experiment: Inhibition of recombinant human mEH expressed in baculovirus expression system assessed as formation of 6-methoxy-2-naphthaldehyde preincubated for 5 mins followed by addition of CMNGC as substrate by fluorescent-based assay
# T1 sequence (P07099 whole entry): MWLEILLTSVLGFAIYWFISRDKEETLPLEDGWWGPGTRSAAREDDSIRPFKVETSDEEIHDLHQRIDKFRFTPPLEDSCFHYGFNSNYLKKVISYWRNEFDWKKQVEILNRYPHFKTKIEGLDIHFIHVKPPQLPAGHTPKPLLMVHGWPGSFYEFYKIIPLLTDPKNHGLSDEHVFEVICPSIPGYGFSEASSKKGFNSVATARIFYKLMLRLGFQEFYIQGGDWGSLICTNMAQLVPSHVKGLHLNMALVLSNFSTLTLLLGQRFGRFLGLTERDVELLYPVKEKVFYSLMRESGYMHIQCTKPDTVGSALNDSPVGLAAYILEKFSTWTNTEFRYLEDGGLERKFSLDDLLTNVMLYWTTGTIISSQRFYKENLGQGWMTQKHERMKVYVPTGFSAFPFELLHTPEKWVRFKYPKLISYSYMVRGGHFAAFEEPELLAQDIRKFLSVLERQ
# [2] = Stability in human liver microsomes assessed as compound remaining measured after 60 mins in presence of NADPH by LC-MS/MS analysis; format: ADME; details: read-out: Stability
# [3] = Agonist activity at thyroid hormone receptor in rat GH3 cells expressing TRE measured after 24 hrs in presence of T3 by luciferase reporter gene assay; format: cell-based; details: GH3, 24 h
# In short: (§1)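 GH3.TRE-Luc cells grown in regular growth medium, then seeded into 24-well plates for 24 h. Cells exposed 24 h with or without T3 plus test chemical in DMSO, kept at 0.5% (v/v) in exposure medium. Viability by total protein (BCA assay). Luciferase activity read on lysed cells.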
# [4] = Protein binding in Balb/c mouse plasma at 1 uM by rapid equilibrium dialysis method; format: ADME, cell-free
# In short: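 Mouse plasma protein binding measured at 1 µM compound by rapid equilibrium dialysis.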
# Liver microsome = experiment: Half life in human liver microsomes measured after 60 mins in presence of NADPH by LC-MS/MS analysis; format: ADME; details: 1 h
# [5] = Equilibrium solubility of the compound in sodium phosphate buffer at pH 7.4 measured after 24 hrs by LC-MS/MS analysis; format: physicochemical
# [6] = target: T2, Bifunctional epoxide hydrolase 2 (Homo sapiens, UniProt P34913); experiment: Inhibition of recombinant human sEH expressed in insect High Five cells preincubated for 5 mins followed by addition of t-DPPO as substrate measured after 10 mins by liquid scintillation counter method; format: cell-based, BTI-TN-5B1-4
# T2 sequence (P34913 whole entry): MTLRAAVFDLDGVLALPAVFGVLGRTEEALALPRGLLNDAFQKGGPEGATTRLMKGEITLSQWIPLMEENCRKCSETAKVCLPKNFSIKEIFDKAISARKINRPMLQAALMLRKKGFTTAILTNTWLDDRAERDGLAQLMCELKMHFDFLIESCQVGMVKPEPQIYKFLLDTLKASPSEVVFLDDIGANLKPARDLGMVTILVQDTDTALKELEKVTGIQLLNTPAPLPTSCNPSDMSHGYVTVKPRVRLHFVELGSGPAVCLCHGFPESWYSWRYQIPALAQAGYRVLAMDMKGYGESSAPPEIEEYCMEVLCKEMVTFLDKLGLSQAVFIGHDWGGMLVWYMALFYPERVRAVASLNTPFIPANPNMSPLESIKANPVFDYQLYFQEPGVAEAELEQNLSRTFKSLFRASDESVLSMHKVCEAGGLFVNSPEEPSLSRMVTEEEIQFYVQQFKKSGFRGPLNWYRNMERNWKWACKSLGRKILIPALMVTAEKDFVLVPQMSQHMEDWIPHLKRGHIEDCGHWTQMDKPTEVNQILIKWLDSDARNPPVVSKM
# [7] = Antagonist activity at thyroid hormone receptor in rat GH3 cells expressing TRE at 10 uM measured after 24 hrs in presence of T3 by luciferase reporter gene assay; format: cell-based; details: GH3, 24 h; in short: as §1
# [8] = Stability in rat GH3 cells expressing TRE and luciferase gene assessed as percentage remaining at 10 uM measured after 24 hrs; format: ADME, cell-based; details: read-out: Stability
# In short: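 Compound at 10 µM initial concentration incubated 24 h with GH3.TRE-Luc cells. Read-out is percentage of compound remaining, given as mean±SD.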
# [9] = Cytotoxicity against human CFBE cells at 10 uM by Cytotox 96 non-radioactive cytotoxicity assay; format: cell-based
# GH3 = experiment: Cytotoxicity against rat GH3 cells expressing TRE and luciferase gene assessed as cell viability; format: cell-based
# In short: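 GH3.TRE-Luc cells were seeded in 24-well plates for 24 h, then exposed for 24 h to test chemical in DMSO (0.5% v/v final), with or without T3. Viability per well was taken as total protein by BCA assay. Compounds were tested up to 10 µM.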
smiles,measurement,setting,value
C#Cc1cc(Oc2c(Cl)cc(NC(=O)CC(=O)OCC)cc2Cl)ccc1O,pIC50,[1],5.54
CCOC(=O)CC(=O)Nc1cc(Cl)c(Oc2ccc(O)cc2)c(Cl)c1,pIC50,[1],< 4.30
CC(C)c1cc(Oc2c(Br)cc(N)cc2Br)ccc1O,pIC50,[1],5.01
CCC(=O)Nc1cc(Cl)c(Oc2ccc(O)c(-c3ccc(C(=O)O)cc3)c2)c(Cl)c1,pIC50,[1],4.98
CCC(=O)Nc1cc(Cl)c(Oc2ccc(O)c(-c3ccc(C(=O)NC)cc3)c2)c(Cl)c1,pIC50,[1],5.77
CCOC(=O)CC(=O)Nc1cc(Br)c(Oc2ccc(OC)c(C(C)C)c2)c(Br)c1,pIC50,[1],< 4.60
CCOC(=O)CC(=O)Nc1cc(Cl)c(Oc2ccc(O)c(I)c2)c(Cl)c1,pIC50,[1],5.42
CCCCCCCCCSC(C)C(N)=O (configuration not stated),pIC50,Epoxide hydrolase 1,5.22
CCOC(=O)CC(=O)Nc1ccc(Oc2ccc(O)c(C(C)C)c2)c(Cl)c1,pIC50,[1],4.94
CCC(=O)Nc1cc(Cl)c(Oc2ccc(O)c(-c3ccc(S(N)(=O)=O)cc3)c2)c(Cl)c1,pIC50,[1],5.70
CCC(=O)Nc1cc(Cl)c(Oc2ccc(O)c(-c3ccccc3)c2)c(Cl)c1,remaining at 1 h,[2],63%
same,pIC50,[1],5.85
CCOC(=O)CC(=O)Nc1cc(Cl)c(Oc2ccc(O)cc2Br)c(Cl)c1,pIC50,[1],4.53
CCOC(=O)CC(=O)Nc1cc(Cl)c(Oc2ccc(O)c(C(C)C)c2)c(Cl)c1,pIC50,[1],5.42
CCC(=O)Nc1cc(Cl)c(Oc2ccc(O)c(-c3cccc(C#N)c3)c2)c(Cl)c1,pIC50,[1],6.24
CC(=O)Nc1cc(Br)c(Oc2ccc(O)c(C(C)C)c2)c(Br)c1,pIC50,[1],5.06
CCOC(=O)CC(=O)Nc1cc(Br)c(Oc2cccc(C(C)C)c2)c(Br)c1,pIC50,[1],< 4.30
CCC(=O)Nc1cc(Cl)c(Oc2ccc(O)c(-c3ccc(NC(C)=O)cc3)c2)c(Cl)c1,pIC50,[1],4.81
CCOC(=O)CC(=O)Nc1cc(Cl)c(Oc2ccc(O)c(Br)c2)c(Cl)c1,pIC50,[1],5.31
CCOC(=O)CCC(=O)Nc1cc(Br)c(Oc2ccc(O)c(C(C)C)c2)c(Br)c1,pIC50,[1],5.26
CC(C)c1cc(Oc2c(Br)cc(NC(=O)CCC(=O)O)cc2Br)ccc1O,pIC50,[1],5.49
CCOC(=O)CC(=O)Nc1cc(Cl)c(Oc2ccc(O)c(C(F)(F)F)c2)c(Cl)c1,pIC50,[1],5.52
CCC(=O)Nc1cc(Cl)c(Oc2ccc(O)c(-c3cccc(C(N)=O)c3)c2)c(Cl)c1,pIC50,[1],6.34
CCC(=O)Nc1cc(Cl)c(Oc2ccc(O)c(-c3ccc(C(C)=O)cc3)c2)c(Cl)c1,pIC50,Epoxide hydrolase 1,4.01
same,pEC50,[3],< 5.00
same,PPB,[4],> 99%
same,t1/2,Liver microsome,5.7 min
same,solubility thermodynamic at 24 h,[5],< 0.04 µM
same,pIC50,[6],5.11
same,inhibition at 10 µM,[7],33%
same,"remaining at 24 h, 10 µM",[8],74%
same,pIC50,[1],6.46
CCOC(=O)CC(=O)Nc1cc(Br)c(Oc2ccc(O)c(C(C)C)c2)c(Br)c1,pIC50,[1],5.17
CCC(=O)Nc1cc(Br)c(Oc2ccc(O)c(C(C)C)c2)c(Br)c1,pIC50,[1],5.12
CCC(=O)Nc1cc(Cl)c(Oc2ccc(O)c(-c3ccc(C(N)=O)cc3)c2)c(Cl)c1,pIC50,Epoxide hydrolase 1,4.76
same,pEC50,[3],< 5.00
same,PPB,[4],> 99%
same,t1/2,Liver microsome,15 min
same,solubility thermodynamic at 24 h,[5],0.17 µM
same,pIC50,[6],5.07
same,inhibition at 10 µM,[7],66%
same,Activity,[9],Non-toxic
same,"remaining at 24 h, 10 µM",[8],106%
same,Activity,GH3,Non-toxic
same,pIC50,[1],6.46
CCC(=O)Nc1cc(Cl)c(Oc2ccc(O)c(-c3ccc(NC(N)=O)cc3)c2)c(Cl)c1,pIC50,Epoxide hydrolase 1,4.58
same,pEC50,[3],< 5.00
same,PPB,[4],> 99%
same,t1/2,Liver microsome,29 min
same,solubility thermodynamic at 24 h,[5],21 µM
same,pIC50,[6],5.12
same,inhibition at 10 µM,[7],28%
same,Activity,[9],Non-toxic
same,"remaining at 24 h, 10 µM",[8],103%
same,Activity,GH3,Non-toxic
same,pIC50,[1],6.54
CCC(=O)Nc1cc(Cl)c(Oc2ccc(O)c(-c3ccc(C#N)cc3)c2)c(Cl)c1,pIC50,[1],4.92
